Activity calls are given as the source filed them. No cut-off for these calls is given here.
How the values were obtained:
[1] = biological target: T1, Hypoxia inducible factors; HIF-1-alpha, HIF-2-alpha (Homo sapiens, UniProt Q16665+Q99814); assay: Inhibition of hypoxia-induced HIF1 activation in human T47D cells carrying […] reporter gene measured by luciferase activity; format: cell-based
Method in brief: (§1)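 T47D cells were transiently transfected with the pTK-HRE3-luc reporter (erythropoietin HRE). They were pretreated with compound for 30 min, then held 16 h at 1% O2/5% CO2/94% N2. Luciferase activity was reported as % inhibition versus the induced control. One representative experiment, run in quadruplicate, mean ± SE.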

[2] = biological target: T1, Hypoxia inducible factors; HIF-1-alpha, HIF-2-alpha; assay: Inhibition of hypoxia-induced HIF1 activation in human T47D cells carrying […] reporter gene measured by luciferase activity at 1.78 uM; format: cell-based; method in brief: as §1
T47D [3] = assay: Inhibition of hypoxia-induced secreted VEGF protein level in human T47D cells at 1 uM by ELISA; format: functional
Method in brief: (§2)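 T47D cells seeded at 3.56×10^5/well in DMEM/F12 with 10% FBS and grown 24 h. Half the medium was replaced with serum-free medium containing compound. After a 30 min pretreatment, cells were held 16 h at 1% O2. VEGF in conditioned medium was measured by human VEGF ELISA and normalized to viable cell count (hemocytometer). Triplicate, mean ± SE, ANOVA/Fisher's PLSD.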

T47D [4] = assay: Inhibition of hypoxia-induced secreted VEGF protein level in human T47D cells at 3 uM by ELISA; format: functional; method in brief: as §2
T47D [5] = assay: Reduction of human T47D cell colony formation under hypoxic condition at 1 uM by clonogenic survival assay; format: functional
Method in brief: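 T47D cells seeded at 400 cells per 100 mm dish and allowed to adhere 4 h. Half the medium was replaced with serum-free medium containing compound. After a 30 min pretreatment, cells were held 24 h at 1% O2 (normoxic comparison run in parallel). Medium was then refreshed and cells grown 2–3 weeks under normoxia. Colonies were methanol-fixed and stained with crystal violet, and those over 50 cells counted.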

T47D [6] = assay: Inhibition of human T47D cell proliferation/viability up to 100 uM after 48 hrs by MTT assay; format: functional
Method in brief: (§3)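 Cells grown in DMEM/F12 with 10% FBS and antibiotics, seeded at 3×10^4/well, incubated 24 h at 37 °C. Compound diluted in serum-free medium, tested at 10^-9 to 10^-4 M for 48 h under normoxia. MTT added to 0.25 mg/mL final for 4 h at 37 °C, then lysed in 0.04 N HCl/isopropanol, A570 read.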

MCF7 = assay: Inhibition of human MCF7 cell proliferation/viability up to 100 uM after 48 hrs by MTT assay; format: functional; method in brief: as §3
MDA-MB-231 = assay: Inhibition of human MDA-MB-231 cell proliferation/viability up to 100 uM after 48 hrs by MTT assay; format: functional; method in brief: as §3
[7] = Inhibition of african green monkey Vero cell proliferation/viability up to 100 uM after 48 hrs by MTT assay; format: cell-based; conditions: chlorocebus sabaeus, Vero cells; method in brief: as §3
SK-BR-3 = assay: Inhibition of human SK-BR-3 cell proliferation/viability at 100 uM after 48 hrs by MTT assay; format: functional; conditions: SK-BR-3, 48 h; method in brief: as §3
T47D [8] = assay: Blockade of HIF1alpha protein expression in hypoxia-induced human T47D cells at 1 uM under 30 mins in normoxic condition followed by 4 hrs in hypoxic condition; format: functional, cell-based
Method in brief: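 T47D nuclear HIF-1α (and HIF-1β) measured by Western blot of nuclear extracts. Exponentially grown cells were pretreated 30 min under normoxia (95% air), then held 4 h at 1% O2.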

[9] = Inhibition of electron transport pathway in C57B1/6 mouse liver mitochondria; format: functional
Mus musculus = organism: Mus musculus; assay: Inhibition of C57B1/6 mouse liver mitochondrial activity in presence of succinate; format: functional

CC1=C[C@@H](O)C(C(C)CC[C@@H]2[C@@H](C)[C@]3(C)CC[C@@]2(C)O3)CC1 (some centres undefined) [LAURENDITERPENOL] gave an EC50 [1] of 0.4 µM, an IC50 [1] of 0.4 µM and an inhibition [2] of 88%. It also gave an inhibition at 1 µM (T47D [3]) of 55%, an inhibition at 3 µM (T47D [4]) of 80% and an inhibition at 1 µM (T47D [5]) of 50%. The “inhibition (INH)” value (T47D [6]) was <50%, the “inhibition (INH)” value (MCF7) was <50% and the “inhibition (INH)” value (MDA-MB-231) was <50%. For the same molecule, the inhibition at 48 h [7] was < 50%, the inhibition at 100 µM (SK-BR-3) was 63% and the Activity (T47D [8]) was “Active”. For the same molecule, the IC50 [9] was 0.8 µM and the Activity (Mus musculus) was “inactive”.

Source: ChEMBL document CHEMBL1148968 (J Nat Prod, 2004)
